In ChEMBL document CHEMBL3112482, “Nonclassical antifolates, part 5. Benzodiazepine analogs as a new class of DHFR inhibitors: synthesis, antitumor testing and molecular modeling study” (Eur J Med Chem, 2014):

Assays:
Assay type in all cases: functional
MOLT-4 = test: Growth inhibition of human MOLT4 cells at 10 uM after 48 hrs; details: MOLT-4, 48 h, read-out: GI
How it was run: (§1)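 Single-dose primary screen in the NCI 60 human tumour cell line panel, run at the NCI facility. The panel covers nine subpanels: leukaemia, non-small cell lung, colon, CNS, melanoma, ovarian, renal, prostate and breast. Read-out was percent growth of treated cells, shown as a mean graph and reported as percent growth inhibition.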

NCI-H23 = test: Growth inhibition of human NCI-H23 cells at 10 uM after 48 hrs; details: NCI-H23, 48 h, read-out: GI; how it was run: as §1
SNB-19 = test: Growth inhibition of human SNB19 cells at 10 uM after 48 hrs; details: SNB-19, 48 h, read-out: GI
How it was run: (§2)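 NCI 60-cell-line disease-oriented human tumor panel, single-dose primary screen at 10 µM. Data given as mean-graph percent growth of treated cells, reported as percent growth inhibition (GI %).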

SK-MEL-28 = test: Growth inhibition of human SK-MEL-28 cells at 10 uM after 48 hrs; details: SK-MEL-28, 48 h, read-out: GI; how it was run: as §2
NCI-H226 = test: Growth inhibition of human NCI-H226 cells at 10 uM after 48 hrs; details: NCI-H226, 48 h, read-out: GI; how it was run: as §1
CCRF-CEM = test: Growth inhibition of human CCRF-CEM cells at 10 uM after 48 hrs; details: read-out: GI; how it was run: as §1
SK-OV-3 = test: Growth inhibition of human SKOV3 cells at 10 uM after 48 hrs; details: SK-OV-3, 48 h, read-out: GI; how it was run: as §2
A549 = test: Growth inhibition of human A549 cells at 10 uM after 48 hrs; details: A549, 48 h, read-out: GI; how it was run: as §1
SR = test: Growth inhibition of human SR cells at 10 uM after 48 hrs; details: read-out: GI; how it was run: as §2
[1] = Growth inhibition of human NCI-ADR-RES cells at 10 uM after 48 hrs; details: read-out: GI; how it was run: as §1
MCF7 = test: Growth inhibition of human MCF7 cells at 10 uM after 48 hrs; details: MCF7, 48 h, read-out: GI; how it was run: as §1
SNB-75 = test: Growth inhibition of human SNB75 cells at 10 uM after 48 hrs; details: SNB-75, 48 h, read-out: GI; how it was run: as §2
PC-3 = test: Growth inhibition of human PC3 cells at 10 uM after 48 hrs; details: PC-3, 48 h, read-out: GI; how it was run: as §1
[2] = Growth inhibition of human OVCAR5 cells at 10 uM after 48 hrs; details: OVCAR-5, 48 h, read-out: GI; how it was run: as §1
MDA-MB-231 = test: Growth inhibition of human MDA-MB-231 cells at 10 uM after 48 hrs; details: MDA-MB-231, 48 h, read-out: GI; how it was run: as §1
OVCAR-8 = test: Growth inhibition of human OVCAR8 cells at 10 uM after 48 hrs; details: OVCAR-8, 48 h, read-out: GI; how it was run: as §1
DU-145 = test: Growth inhibition of human DU145 cells at 10 uM after 48 hrs; details: DU-145, 48 h, read-out: GI; how it was run: as §1
SF-268 = test: Growth inhibition of human SF268 cells at 10 uM after 48 hrs; details: SF-268, 48 h, read-out: GI; how it was run: as §2
MDA-MB-435 = test: Growth inhibition of human MDA-MB-435 cells at 10 uM after 48 hrs; details: MDA-MB-435, 48 h, read-out: GI; how it was run: as §1
[3] = Growth inhibition of human OVCAR4 cells at 10 uM after 48 hrs; details: OVCAR-4, 48 h, read-out: GI; how it was run: as §1
HT-29 = test: Growth inhibition of human HT-29 cells at 10 uM after 48 hrs; details: HT-29, 48 h, read-out: GI; how it was run: as §1
[4] = Growth inhibition of human EKVX cells at 10 uM after 48 hrs; details: read-out: GI; how it was run: as §1
K562 = test: Growth inhibition of human K562 cells at 10 uM after 48 hrs; details: K562, 48 h, read-out: GI; how it was run: as §1
ACHN = test: Growth inhibition of human ACHN cells at 10 uM after 48 hrs; details: read-out: GI; how it was run: as §1
SK-MEL-5 = test: Growth inhibition of human SK-MEL-5 cells at 10 uM after 48 hrs; details: SK-MEL-5, 48 h, read-out: GI; how it was run: as §2
SN12C = test: Growth inhibition of human SN12C cells at 10 uM after 48 hrs; details: read-out: GI; how it was run: as §2
[5] = Growth inhibition of human HOP92 cells at 10 uM after 48 hrs; details: HOP-92, 48 h, read-out: GI; how it was run: as §1
COLO 205 = test: Growth inhibition of human COLO205 cells at 10 uM after 48 hrs; details: COLO 205, 48 h, read-out: GI; how it was run: as §1
[6] = Growth inhibition of human UO31 cells at 10 uM after 48 hrs; details: UO-31, 48 h, read-out: GI; how it was run: as §2
NCI-H322M = test: Growth inhibition of human NCI-H322M cells at 10 uM after 48 hrs; details: read-out: GI; how it was run: as §1
[7] = Growth inhibition of human Hs 578T cells at 10 uM after 48 hrs; details: read-out: GI; how it was run: as §1
[8] = Growth inhibition of human RXF393 cells at 10 uM after 48 hrs; details: RXF 393, 48 h, read-out: GI; how it was run: as §1
BT-549 = test: Growth inhibition of human BT549 cells at 10 uM after 48 hrs; details: BT-549, 48 h, read-out: GI; how it was run: as §1
786-0 = test: Growth inhibition of human 786-0 cells at 10 uM after 48 hrs; details: 786-0, 48 h, read-out: GI; how it was run: as §1
CAKI-1 = test: Growth inhibition of human CAKI-1 cells at 10 uM after 48 hrs; details: CAKI-1, 48 h, read-out: GI; how it was run: as §1
[9] = Growth inhibition of human SF539 cells at 10 uM after 48 hrs; details: SF-539, 48 h, read-out: GI; how it was run: as §2
TK-10 = test: Growth inhibition of human TK10 cells at 10 uM after 48 hrs; details: TK-10, 48 h, read-out: GI; how it was run: as §2
Malme-3M = test: Growth inhibition of human MALME-3M cells at 10 uM after 48 hrs; details: read-out: GI; how it was run: as §1
T47D = test: Growth inhibition of human T47D cells at 10 uM after 48 hrs; details: read-out: GI; how it was run: as §2
OVCAR-3 = test: Growth inhibition of human OVCAR3 cells at 10 uM after 48 hrs; details: OVCAR-3, 48 h, read-out: GI; how it was run: as §1

SMILES | inhibition of growth at 10 µM (MOLT-4) [%] | inhibition of growth at 10 µM (NCI-H23) [%] | inhibition of growth at 10 µM (SNB-19) [%] | inhibition of growth at 10 µM (SK-MEL-28) [%] | inhibition of growth at 10 µM (NCI-H226) [%] | inhibition of growth at 10 µM (CCRF-CEM) [%] | inhibition of growth at 10 µM (SK-OV-3) [%] | inhibition of growth at 10 µM (A549) [%] | inhibition of growth at 10 µM (SR) [%] | inhibition of growth at 10 µM [1] [%] | inhibition of growth at 10 µM (MCF7) [%] | inhibition of growth at 10 µM (SNB-75) [%] | inhibition of growth at 10 µM (PC-3) [%] | inhibition of growth at 10 µM [2] [%] | inhibition of growth at 10 µM (MDA-MB-231) [%] | inhibition of growth at 10 µM (OVCAR-8) [%] | inhibition of growth at 10 µM (DU-145) [%] | inhibition of growth at 10 µM (SF-268) [%] | inhibition of growth at 10 µM (MDA-MB-435) [%] | inhibition of growth at 10 µM [3] [%] | also measured
Cc1nc2c(c(-c3ccc(Br)cc3)n1)CCC/C2=C\c1ccc(Br)cc1 | < 30 | < 30 | < 30 | < 30 | < 30 | < 30 | < 30 | < 30 | < 30 | < 30 | 56.7 | < 30 | < 30 | < 30 | < 30 | < 30 | < 30 | < 30 | < 30 | < 30 | inhibition of growth at 10 µM (HT-29): < 30%; inhibition of growth at 10 µM [4]: < 30%; inhibition of growth at 10 µM (K562): < 30%; inhibition of growth at 10 µM (ACHN): < 30%; inhibition of growth at 10 µM (SK-MEL-5): < 30%; inhibition of growth at 10 µM (SN12C): < 30%; inhibition of growth at 10 µM [5]: < 30%; inhibition of growth at 10 µM (COLO 205): < 30%; inhibition of growth at 10 µM [6]: < 30%; inhibition of growth at 10 µM (NCI-H322M): < 30%; inhibition of growth at 10 µM [7]: < 30%; inhibition of growth at 10 µM [8]: < 30%; inhibition of growth at 10 µM (BT-549): < 30%; inhibition of growth at 10 µM (786-0): < 30%; inhibition of growth at 10 µM (CAKI-1): < 30%; inhibition of growth at 10 µM [9]: < 30%; inhibition of growth at 10 µM (TK-10): < 30%; inhibition of growth at 10 µM (Malme-3M): < 30%; inhibition of growth at 10 µM (T47D): < 30%; inhibition of growth at 10 µM (OVCAR-3): < 30%
Cc1nc2c(c(-c3ccc(Cl)cc3)n1)CCC/C2=C\c1ccc(Cl)cc1 | < 30 | < 30 | < 30 | < 30 | < 30 | < 30 | < 30 | < 30 | < 30 | < 30 | 68.7 | < 30 | < 30 | < 30 | < 30 | < 30 | < 30 | < 30 | 77.7 | < 30 | inhibition of growth at 10 µM (HT-29): 45.6%; inhibition of growth at 10 µM [4]: < 30%; inhibition of growth at 10 µM (K562): < 30%; inhibition of growth at 10 µM (ACHN): < 30%; inhibition of growth at 10 µM (SK-MEL-5): < 30%; inhibition of growth at 10 µM (SN12C): < 30%; inhibition of growth at 10 µM [5]: < 30%; inhibition of growth at 10 µM (COLO 205): < 30%; inhibition of growth at 10 µM [6]: < 30%; inhibition of growth at 10 µM (NCI-H322M): < 30%; inhibition of growth at 10 µM [7]: < 30%; inhibition of growth at 10 µM [8]: < 30%; inhibition of growth at 10 µM (BT-549): 34%; inhibition of growth at 10 µM (786-0): < 30%; inhibition of growth at 10 µM (CAKI-1): < 30%; inhibition of growth at 10 µM [9]: < 30%; inhibition of growth at 10 µM (TK-10): < 30%; inhibition of growth at 10 µM (Malme-3M): < 30%; inhibition of growth at 10 µM (T47D): < 30%; inhibition of growth at 10 µM (OVCAR-3): < 30%
